Experimental data reported in ChEMBL document CHEMBL2146441, “2,6-Disubstituted imidazo[2,1-b][1,3,4]thiadiazoles: search for anticancer agents” (2012).

Tests used:
Assay type in all cases: functional
NCI-H522 = experiment: Cytotoxicity against human NCI-H522 cells assessed as cell growth at 10^-5 M after 48 hrs by SRB assay; conditions: NCI-H522, 48 h, read-out: Activity
COLO = experiment: Cytotoxicity against human COLO […] cells assessed as cell growth at 10^-5 M after 48 hrs by SRB assay; conditions: read-out: Activity
Procedure, shortened: (§1)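 NCI-60 screen: lines kept in RPMI 1640 with 5% FBS, seeded at 5000–40,000 cells/well by doubling time, preincubated 24 h at 37 °C in 5% CO2. Time-zero plates TCA-fixed at drug addition. DMSO stocks diluted in medium, 48 h exposure. Fixation in cold TCA (final 10% adherent, 16% suspension), 0.4% SRB stain, solubilised in 10 mM Tris base, A515. Percent growth computed against control and time-zero.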

HT-29 = experiment: Cytotoxicity against human HT-29 cells assessed as cell growth at 10^-5 M after 48 hrs by SRB assay; conditions: HT-29, 48 h, read-out: Activity
Procedure, shortened: (§2)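 NCI-60 five-dose screen. Cells were grown in RPMI 1640 with 5% FBS and seeded at 5000–40,000 cells/well according to doubling time. They were pre-incubated 24 h at 37 °C in 5% CO₂, and time-zero (Tz) plates were TCA-fixed at drug addition. Five 10-fold dilutions of DMSO stock were applied for 48 h. Read-out was SRB staining, 515 nm absorbance, with percent growth calculated versus Tz and untreated control.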

SF-539 [1] = experiment: Cytotoxicity against human SF539 cells assessed as cell growth at 10^-5 M after 48 hrs by SRB assay; conditions: SF-539, 48 h, read-out: Activity
UACC-62 [2] = experiment: Cytotoxicity against human UACC62 cells assessed as cell growth at 10^-5 M after 48 hrs by SRB assay; conditions: UACC-62, 48 h, read-out: Activity
786-0 = experiment: Growth inhibition of human 786-0 cells after 48 hrs by SRB assay; conditions: 786-0, 48 h
Procedure, shortened: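 Same 48 h NCI-60 five-dose SRB protocol. Adherent lines were fixed with cold TCA at 10% final; suspension lines such as CCRF-CEM were fixed with 16% final TCA. Stain was 0.4% SRB in 1% acetic acid for 10 min, solubilized in 10 mM Tris base and read at 515 nm. GI50 came from log concentration–growth curves, solving [(Ti−Tz)/(C−Tz)]×100 = 50.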

TK-10 = experiment: Growth inhibition of human TK10 cells after 48 hrs by SRB assay; conditions: TK-10, 48 h; for CC50: read-out: LC50 (the source's name)
Procedure, shortened: (§3)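 Adherent NCI-60 lines grown in RPMI 1640 with 5% FBS, seeded at 5000–40,000 cells/well, and preincubated 24 h at 37 °C, 5% CO2. Compound, stocked in DMSO, given either once at 10^-5 M or at five 10-fold dilutions for 48 h. Cells fixed with cold TCA (final 10%), stained with 0.4% SRB, and read at 515 nm. GI50 taken as 50% reduction in net protein increase versus time-zero and control plates.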

MDA-MB-468 = experiment: Growth inhibition of human MDA-MB-468 cells after 48 hrs by SRB assay; conditions: MDA-MB-468, 48 h; procedure, shortened: as §3
[3] = Cytotoxicity against human […] cells assessed as cell growth at 10^-7 M after 48 hrs by SRB assay; conditions: 48 h, read-out: Activity
HCC 2998 = experiment: Cytotoxicity against human HCC2998 cells assessed as cell growth at 10^-7 M after 48 hrs by SRB assay; conditions: HCC 2998, 48 h, read-out: Activity; procedure, shortened: as §2
SK-MEL-28 = experiment: Cytotoxicity against human SK-MEL-28 cells assessed as cell growth at 10^-7 M after 48 hrs by SRB assay; conditions: SK-MEL-28, 48 h, read-out: Activity
SF-539 [4] = experiment: Cytotoxicity against human SF539 cells assessed as cell growth at 10^-4 M after 48 hrs by SRB assay; conditions: SF-539, 48 h, read-out: Activity
U-251 = experiment: Cytotoxicity against human U251 cells assessed as cell growth at 10^-4 M after 48 hrs by SRB assay; conditions: U-251, 48 h, read-out: Activity
A498 = experiment: Cytotoxicity against human A498 cells assessed as cell growth at 10^-4 M after 48 hrs by SRB assay; conditions: A498, 48 h, read-out: Activity; procedure, shortened: as §1
[5] = Growth inhibition of human Hs 578T cells after 48 hrs by SRB assay; procedure, shortened: as §3
CAKI-1 = experiment: Cytotoxicity against human Caki1 cells assessed as cell growth at 10^-7 M after 48 hrs by SRB assay; conditions: CAKI-1, 48 h, read-out: Activity; procedure, shortened: as §1
MCF7 = experiment: Cytotoxicity against human MCF7 cells assessed as cell growth at 10^-7 M after 48 hrs by SRB assay; conditions: MCF7, 48 h, read-out: Activity
T47D = experiment: Cytotoxicity against human T47D cells assessed as cell growth at 10^-7 M after 48 hrs by SRB assay; conditions: read-out: Activity
HCT-15 = experiment: Cytotoxicity against human HCT15 cells assessed as cell growth at 10^-8 M after 48 hrs by SRB assay; conditions: HCT-15, 48 h, read-out: Activity; procedure, shortened: as §2
MDA-MB-435 = experiment: Cytotoxicity against human MDA-MB-435 cells assessed as cell growth at 10^-8 M after 48 hrs by SRB assay; conditions: MDA-MB-435, 48 h, read-out: Activity
UACC-62 [6] = experiment: Cytotoxicity against human UACC62 cells assessed as cell growth at 10^-8 M after 48 hrs by SRB assay; conditions: UACC-62, 48 h, read-out: Activity
Malme-3M = experiment: Cytotoxicity against human MALME-3M cells assessed as cell growth at 10^-6 M after 48 hrs by SRB assay; conditions: read-out: Activity
[7] = Growth inhibition of human […] cells after 48 hrs by SRB assay
Procedure, shortened: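 Leukemia suspension lines grown in RPMI 1640 with 5% FBS, seeded at 5000–40,000 cells/well, and preincubated 24 h at 37 °C, 5% CO2. Compound, stocked in DMSO, given either once at 10^-5 M or at five 10-fold dilutions for 48 h. Settled cells fixed with 80% TCA (final 16%), stained with SRB, and read at 515 nm. GI50 calculated against time-zero and control growth.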

EKVX = experiment: Growth inhibition of human EKVX cells after 48 hrs by SRB assay; procedure, shortened: as §3
[8] = Cytotoxicity against human Hs 578T cells assessed as cell growth at 10^-6 M after 48 hrs by SRB assay; conditions: read-out: Activity; procedure, shortened: as §2
BT-549 = experiment: Cytotoxicity against human BT549 cells assessed as cell growth at 10^-6 M after 48 hrs by SRB assay; conditions: BT-549, 48 h, read-out: Activity; procedure, shortened: as §1
[9] = Cytotoxicity against human […] cells assessed as cell growth at 10^-5 M after 48 hrs by SRB assay; conditions: RPMI8266, 48 h, read-out: Activity

Row | SMILES | growth at 10 µM (NCI-H522) | growth at 10 µM (COLO) | growth at 10 µM (HT-29) | growth at 10 µM (SF-539 [1]) | growth at 10 µM (UACC-62 [2]) | GI50 (786-0) | TGI (786-0) | GI50 (TK-10) | TGI (TK-10) | CC50 (TK-10) | GI50 (MDA-MB-468) | LC50 (MDA-MB-468) | TGI (MDA-MB-468) | growth at 0.1 µM [3] | growth at 0.1 µM (HCC 2998) | growth at 0.1 µM (SK-MEL-28) | growth at 100 µM (SF-539 [4]) | growth at 100 µM (U-251) | growth at 100 µM (A498) | GI50 [5] | other results
1 | COc1ccc(-c2nn3cc(-c4cccc(N)c4)nc3s2)cc1 | 13% | 42% | 27% | -11% | 26% | 4.7 µM | 15.9 µM | 7.56 µM | 37.4 µM | > 100 µM | 1.83 µM | > 100 µM | 9.32 µM | 83% | 96% | 95% | -68% | -17% | -67% | 2.33 µM | LC50 (786-0): 42.9 µM; LC50 (concentration killing 50% of starting cells) [5]: > 100 µM; TGI [5]: 23.3 µM; growth at 0.1 µM (CAKI-1): 76%; growth at 0.1 µM (MCF7): 78%; growth at 0.1 µM (T47D): 86%; growth at 0.01 µM (HCT-15): 98%; growth at 0.01 µM (MDA-MB-435): 95%; growth at 0.01 µM (UACC-62 [6]): 93%; growth at 1 µM (Malme-3M): 71%; GI50 [7]: 1.28 µM; LC50 [7]: > 100 µM; TGI [7]: 26.7 µM; GI50 (EKVX): 1.01 µM; LC50 (concentration killing 50% of cells) (EKVX): > 100 µM; TGI (EKVX): 12.8 µM; growth at 1 µM [8]: 76%; growth at 1 µM (BT-549): 87%; growth at 10 µM [9]: 6%
2 | COc1ccc(-c2nn3cc(-c4ccc(O)cc4O)nc3s2)cc1 | 1% | 35% | 9% | -82% | 24% | 1.72 µM | 3.43 µM | 3.46 µM | 17.4 µM | > 100 µM | 1.5 µM | > 100 µM | 17.6 µM | 95% | 94% | 92% | -47% | -46% | -37% | 1.92 µM | LC50 (concentration killing 50% of starting cells) [5]: > 100 µM; TGI [5]: 9.27 µM; growth at 0.1 µM (CAKI-1): 90%; growth at 0.1 µM (MCF7): 89%; growth at 0.1 µM (T47D): 89%; growth at 0.01 µM (HCT-15): 96%; growth at 0.01 µM (MDA-MB-435): 97%; growth at 0.01 µM (UACC-62 [6]): 98%; growth at 1 µM (Malme-3M): 61%; GI50 [7]: 2.08 µM; LC50 [7]: > 100 µM; TGI [7]: > 100 µM; GI50 (EKVX): 1.95 µM; LC50 (concentration killing 50% of cells) (EKVX): > 100 µM; TGI (EKVX): 41.2 µM; growth at 1 µM [8]: 71%; growth at 1 µM (BT-549): 73%; growth at 10 µM [9]: 10%
